From ChEMBL document CHEMBL1150614, “Novel cytotoxic oxygenated C29 sterols from the Colombian marine sponge Polymastia tenax” (J Nat Prod, 2002)
Converted amounts (≈) assume the structure as drawn.

Assays:
Conditions in all cases: read-out: LC50 (the source's name)
A549 = experiment: Cytotoxicity against human A549 cells; type: functional
Outline: (§1)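 In vitro cytotoxicity assay against the cell line named; values reported as IC50 in µg/mL.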

HT-29 = experiment: Cytotoxicity against human HT-29 cells; type: functional; outline: as §1
[1] = Cytotoxicity against human H116 cells; type: functional; outline: as §1
[2] = Cytotoxicity against mouse MS1 cells; type: cell-based; outline: as §1
PC-3 = experiment: Cytotoxicity against human PC3 cells; type: functional; outline: as §1

For `CC[C@H](CC[C@@H](C)[C@H]1CCC2=C3[C@H](O)[C@@H]4O[C@@]45C[C@@H](O)CC[C@]5(C)[C@H]3CC[C@@]21C)C(C)C`, the CC50 (A549) was 5 µg/mL (≈ 11.2 µM), the CC50 (HT-29) was 1 µg/mL (≈ 2.25 µM) and the CC50 [1] was 1 µg/mL (≈ 2.25 µM). It also gave a CC50 [2] of 0.5 µg/mL (≈ 1.12 µM) and a CC50 (PC-3) of 1 µg/mL (≈ 2.25 µM).
`CC[C@H](CC[C@@H](C)[C@H]1CC[C@H]2C3=C(CC[C@]12C)[C@@]1(C)CC[C@H](O)C[C@@]12O[C@H]2[C@H]3O)C(C)C` (relative stereo) showed a CC50 (A549) of 1 µg/mL (≈ 2.25 µM), a CC50 (HT-29) of 1 µg/mL (≈ 2.25 µM) and a CC50 [1] of 1 µg/mL (≈ 2.25 µM). It also gave a CC50 [2] of 0.5 µg/mL (≈ 1.12 µM) and a CC50 (PC-3) of 1 µg/mL (≈ 2.25 µM).
